Measurements reported in ChEMBL document CHEMBL1157336, “Bisabolane sesquiterpenes from the roots of Ligularia cymbulifera” (2006).

How the values were obtained:
Type in all cases: functional
Staphylococcus aureus [1] = experiment: Antibacterial activity against Staphylococcus aureus ATCC 25923 after 24 hrs by broth microdilution assay; settings: ATCC 25923, 24 h
How it was run: (§1)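 Broth microdilution MIC in Mueller-Hinton broth; serial doubling dilutions over 0.0024-1.25 mg/mL. Overnight broth cultures, inoculum adjusted to 2 × 10^6 cfu/mL final per well. Incubated at 37 °C for 24 h. MIC read as the lowest concentration without visible growth (no turbidity). Duplicate wells, repeated twice; levofloxacin as positive control.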

Staphylococcus aureus [2] = experiment: Antibacterial activity against methicillin-resistant Staphylococcus aureus isolate after 24 hrs by broth microdilution assay
How it was run: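 Clinical MRSA isolate; broth microdilution in Mueller-Hinton broth, twofold serial dilutions over 0.0024-1.25 mg/mL, final inoculum 2 × 10^6 cfu/mL from overnight broth culture; 37 °C, 24 h. MIC taken as lowest concentration without visible turbidity. Duplicate wells, repeated twice; levofloxacin positive control.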

Escherichia coli = experiment: Antibacterial activity against Escherichia coli ATCC 25922 after 24 hrs by broth microdilution assay; settings: ATCC 25922, 24 h; how it was run: as §1
Candida albicans = experiment: Antifungal activity against Candida albicans after 48 hrs by broth microdilution assay
How it was run: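 Yeast tested by broth microdilution in Mueller-Hinton broth; samples serially doubled over 0.0024-1.25 mg/mL. Inoculum from overnight broth culture, final 2 × 10^6 cfu/mL per well. Plates held at 30 °C for 48 h. MIC taken as the lowest concentration showing no turbidity. Duplicate, repeated twice; fluconazole positive control.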

Measured: MIC

C=C(C(CC1OC1(C)C)OC(=O)/C(C)=C\C)[C@H]1C[C@H]2O[C@@]2(C)C[C@H]1OC(=O)/C(C)=C\C (some centres not stated)
> 62.5 mg/L: Staphylococcus aureus [1] | Staphylococcus aureus [2] | Escherichia coli | Candida albicans

C=C(C(CC(O)C(C)(C)O)OC(=O)/C(C)=C\C)[C@H]1C[C@H]2O[C@@]2(C)[C@@H](O)[C@H]1OC(=O)/C(C)=C\C (some centres not stated)
> 62.5 mg/L: Staphylococcus aureus [1] | Staphylococcus aureus [2] | Escherichia coli | Candida albicans

C=C(C(CC(O)C(C)(C)O)OC(=O)/C(C)=C\C)[C@H]1C[C@H]2O[C@@]2(C)C(=O)[C@@H]1OC(=O)/C(C)=C\C (some centres not stated)
> 62.5 mg/L: Staphylococcus aureus [1] | Staphylococcus aureus [2] | Escherichia coli | Candida albicans

C=C(C(CC1OC1(C)C)OC(=O)/C(C)=C\C)[C@H]1C[C@H](Cl)[C@@](C)(O)[C@@H](O)[C@H]1OC(=O)/C(C)=C\C (some centres not stated)
> 62.5 mg/L: Staphylococcus aureus [1] | Staphylococcus aureus [2] | Escherichia coli | Candida albicans

C=C(C(CC1OC1(C)C)OC(=O)/C(C)=C\C)[C@H]1C[C@H]2O[C@@]2(C)[C@H](OC(=O)/C(C)=C\C)[C@@H]1O (some centres not stated)
> 62.5 mg/L: Staphylococcus aureus [1] | Staphylococcus aureus [2] | Escherichia coli | Candida albicans

C=C(C(CC1OC1(C)C)OC(=O)/C(C)=C\C)[C@H]1C[C@H](OC(=O)/C(C)=C\C)[C@@](C)(O)[C@@H](OC(=O)/C(C)=C\C)[C@H]1O (some centres not stated)
> 62.5 mg/L: Staphylococcus aureus [1] | Staphylococcus aureus [2] | Escherichia coli | Candida albicans

C=C(C(CC1OC1(C)C)OC(=O)/C(C)=C\C)[C@H]1C[C@@H]2O[C@]2(C)[C@@H](OC(=O)/C(C)=C\C)[C@@H]1O (some centres not stated)
> 62.5 mg/L: Staphylococcus aureus [1] | Staphylococcus aureus [2] | Escherichia coli | Candida albicans

C=C(C(CC1OC1(C)C)OC(=O)/C(C)=C\C)[C@H]1C[C@H]2O[C@@]2(C)[C@@H](OC(=O)/C(C)=C\C)[C@H]1OC(=O)/C(C)=C\C (some centres not stated)
> 62.5 mg/L: Staphylococcus aureus [1] | Staphylococcus aureus [2] | Escherichia coli | Candida albicans
